Laboratory results from ChEMBL document CHEMBL4765374, “8-Alkynyl-3-nitroimidazopyridines display potent antitrypanosomal activity against both T. b. brucei and cruzi” (Eur J Med Chem, 2020).

What was measured:
Leishmania donovani [1] = experiment: Antileishmanial activity against Leishmania donovani MHOM/IN/00/DEVI promastigotes assessed as inhibition of metabolic activity measured after 72 hrs by MTT assay; type: functional, organism-based
Outline: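 L. donovani MHOM/IN/00/DEVI promastigotes grown in Schneider's medium with 20% FCS at 27 °C. Log-phase parasites at 10⁶/mL were exposed in duplicate to serial compound concentrations in DMSO (final <0.5%) for 72 h at 27 °C. MTT was added for 4 h and absorbance read at 570 nm. EC50 from non-linear regression, mean of at least three independent experiments.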

[2] = Solubility of the compound in aqueous medium at highest dose; type: physicochemical; conditions: buffer
[3] = tested on: Trypanosoma brucei brucei; experiment: […] activity against Trypanosoma brucei brucei AnTat 1.9 measured after 74 hrs by Alamar blue assay; type: functional, organism-based; conditions: AnTat 1.9, 74 h
Outline: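 Bloodstream T. b. brucei AnTat 1.9 grown at 37 °C, 5% CO₂ in MEM with Earle's salts plus mercaptoethanol, L-cysteine, bathocuproine sulfate and 20% heat-inactivated horse serum. Seeded at 2000 parasites/100 µL and exposed in duplicate to compounds in DMSO for 69 h. Alamar Blue then added for 5 h, fluorescence read at ex 530/em 590 nm. EC50 by nonlinear regression from three independent experiments.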

[4] = Cytotoxicity against human HepG2 cells assessed as reduction in cell viability after 72 hrs by MTT assay; type: cell-based
[5] = Selectivity index, ratio of CC50 for human HepG2 cells to EC50 for Trypanosoma brucei brucei AnTat 1.9; type: toxicity; conditions: read-out: Selectivity Index
[6] = Selectivity index, ratio of CC50 for cytotoxicity against human HepG2 cells to EC50 for antileishmanial activity against Leishmania donovani MHOM/IN/00/DEVI promastigotes; type: toxicity, cell-based; conditions: read-out: Selectivity Index
Leishmania donovani [7] = experiment: Antileishmanial activity against wild type Leishmania donovani BOB (MHOM/SD/62/1S-CL2D) promastigotes incubated for 72 hrs by resazurin dye based assay; type: functional, organism-based
Outline: (§1)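 Clonal L. donovani LdBOB promastigotes grown at 26 °C in modified M199; NTR1- and NTR2-overexpressing lines maintained with nourseothricin (100 µg/mL). Triplicate 10 mL cultures seeded at 5×10^4 parasites/mL with drug for 72 h; 200 µL aliquots then given 50 µM resazurin, fluorescence (ex 528/em 590 nm) after 4 h more. EC50 from slope-factor equation; experiments repeated at least twice, mean plus standard deviation.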

Leishmania donovani [8] = experiment: Antileishmanial activity against Leishmania donovani BOB (MHOM/SD/62/1S-CL2D) promastigotes overexpressing NTR1 incubated for 72 hrs by resazurin dye based assay; type: functional, organism-based; outline: as §1
[9] = tested on: Trypanosoma brucei brucei; experiment: Antitrypanosomal activity against bloodstream form of Trypanosoma brucei brucei S427 trypomastigotes overexpressing NTR incubated for 72 hrs; type: functional, organism-based; conditions: S427, 72 h
Outline: (§2)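 Bloodstream-form T. brucei 'single marker' S427 cultured at 37 °C in HMI9-T with 2.5 µg/mL G418. The NTR1-overexpressing line was kept with 2.5 µg/mL phleomycin and induced with 1 µg/mL tetracycline 48 h before testing. Triplicate cultures seeded at 1×10^5 cells/mL with inhibitor. Cell densities counted after 72 h. EC50 from slope-factor equation.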

[10] = tested on: Trypanosoma brucei brucei; experiment: Antitrypanosomal activity against bloodstream form of wild type Trypanosoma brucei brucei S427 trypomastigotes incubated for 72 hrs; type: functional, organism-based; conditions: S427, 72 h; outline: as §2
Leishmania donovani [11] = experiment: Antileishmanial activity against Leishmania donovani BOB (MHOM/SD/62/1S-CL2D) promastigotes overexpressing NTR2 incubated for 72 hrs by resazurin dye based assay; type: functional, organism-based; outline: as §1
THP-1 = experiment: Cytotoxicity against human THP-1 cells assessed as reduction in cell viability after 72 hrs by MTT assay; type: functional
Outline: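 THP-1 cells at 5×10⁴ cells/mL in complete RPMI were exposed in duplicate to compounds in DMSO (final <0.5%) for 72 h at 37 °C. MTT at 0.5 mg/mL for 2 h, formazan dissolved in DMSO, absorbance read at 570 nm with 630 nm reference. CC50 from the dose-response curve, mean of three independent experiments.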

Row | Compound | solubility [2] | EC50 [3] [µM] | EC50 (Leishmania donovani [1]) [µM] | CC50 at 72 h [4] [µM] | selectivity ratio [5] | selectivity ratio [6] | further results
1 | O=[N+]([O-])c1c(CS(=O)(=O)c2ccccc2)nc2c(Br)cc(Br)cn12 | Insoluble | 2.9 | 1.8 | > 31 |  |  | 
2 | O=[N+]([O-])c1c(CS(=O)(=O)c2ccccc2)nc2c(-c3ccncc3)cc(Cl)cn12 |  | 0.25 | 1.2 | > 50 |  |  | 
3 | O=[N+]([O-])c1c(CS(=O)(=O)c2ccccc2)nc2c(Sc3ccc(Cl)cc3)cc(Cl)cn12 |  | 1.3 | 1 |  | > 76.9 |  | 
4 | CC(O)C#Cc1cc(Cl)cn2c([N+](=O)[O-])c(CS(=O)(=O)c3ccccc3)nc12 (configuration not stated) |  | 0.04 | 4.7 | 44.2 | 1100 | 9.4 | 
5 | CCC(O)CC#Cc1cc(Cl)cn2c([N+](=O)[O-])c(CS(=O)(=O)c3ccccc3)nc12 (configuration not stated) | Insoluble | 0.04 | 1.6 | > 62.5 | > 1560 | > 39.1 | EC50 (Leishmania donovani [7]): 7.3 µM; EC50 (Leishmania donovani [8]): 0.4 µM; EC50 [9]: 0.0663 µM; EC50 [10]: 0.2 µM; EC50 (Leishmania donovani [11]): 8.5 µM
6 | O=[N+]([O-])c1c(CS(=O)(=O)c2ccccc2)nc2c(C#Cc3ccc(CO)cc3)cc(Cl)cn12 | Insoluble | 0.16 | 1.6 | > 15.6 | > 97.5 | > 9.8 | 
7 | O=[N+]([O-])c1c(CS(=O)(=O)c2ccccc2)nc2c(C#CC3(O)CCCCC3)cc(Cl)cn12 | Insoluble | 0.1 | 1 | > 25 | > 250 | > 25 | 
8 | O=[N+]([O-])c1c(CS(=O)(=O)c2ccccc2)nc2c(C#CC3(O)CCCC3)cc(Cl)cn12 | Insoluble | 0.1 | 1.7 | > 31.3 | > 313 | > 18.4 | 
9 | Nc1c(CS(=O)(=O)c2ccccc2)nc2c(C#CCCO)cc(Cl)cn12 | Insoluble | 6.8 | > 62.5 | > 62.5 | > 9.2 |  | 
10 | O=[N+]([O-])c1c(CS(=O)(=O)c2ccccc2)nc2c(C#Cc3ccc(F)cc3)cc(Cl)cn12 | Insoluble |  |  | > 3.9 |  |  | 
11 | CC(C)(O)C#Cc1cc(Cl)cn2c([N+](=O)[O-])c(CS(=O)(=O)c3ccccc3)nc12 | Insoluble | 0.12 | 3 | > 62.5 | > 521 | > 20.8 | 
12 | O=C(Cn1ccnc1[N+](=O)[O-])NCc1ccccc1 [BENZNIDAZOLE] |  |  |  |  |  |  | CC50 (THP-1): > 200 µM
13 | COc1cccc2c1C(=O)c1c(O)c3c(c(O)c1C2=O)C[C@@](O)(C(=O)CO)C[C@@H]3O[C@H]1C[C@H](N)[C@H](O)[C@H](C)O1 [DOXORUBICIN] |  |  |  |  |  |  | CC50 (THP-1): 0.7 µM
14 | NCCCC(N)(C(=O)O)C(F)F (configuration not stated) [EFLORNITHINE] |  |  |  | > 100 | > 7.5 |  | 
15 | CSc1ccc(OCc2ncc([N+](=O)[O-])n2C)cc1 [FEXINIDAZOLE] |  | 0.6 | 1.2 |  |  |  | CC50 (THP-1): > 200 µM
16 | CCCCCCCCCCCCCCCCOP(=O)([O-])OCC[N+](C)(C)C [MILTEFOSINE] |  |  |  |  |  |  | CC50 (THP-1): 35 µM
17 | CC1CS(=O)(=O)CCN1/N=C/c1ccc([N+](=O)[O-])o1 (configuration not stated) [NIFURTIMOX] |  | 2.6 |  | 45.2 | 17.4 |  | 
18 | Cc1ccc(C(=O)Nc2ccc(S(=O)(=O)O)c3cc(S(=O)(=O)O)cc(S(=O)(=O)O)c23)cc1NC(=O)c1cccc(NC(=O)Nc2cccc(C(=O)Nc3cc(C(=O)Nc4ccc(S(=O)(=O)O)c5cc(S(=O)(=O)O)cc(S(=O)(=O)O)c45)ccc3C)c2)c1 [SURAMIN] |  |  |  | > 100 |  |  | 

Continued, in another order:

Row | solubility [2] | EC50 [3] [µM] | Compound | EC50 (Leishmania donovani [1]) [µM] | CC50 at 72 h [4] [µM] | selectivity ratio [5] | selectivity ratio [6] | further results
19 | Insoluble |  | COc1cccc(C#Cc2cc(Cl)cn3c([N+](=O)[O-])c(CS(=O)(=O)c4ccccc4)nc23)c1 |  | > 3.9 |  |  | 
20 | Insoluble |  | COc1ccc(C#Cc2cc(Cl)cn3c([N+](=O)[O-])c(CS(=O)(=O)c4ccccc4)nc23)cc1 |  | > 3.9 |  |  | 
21 |  | 0.16 | O=[N+]([O-])c1c(CS(=O)(=O)c2ccccc2)nc2c(C#CCOc3ccccc3)cc(Cl)cn12 | 1.3 | 8.4 | 52.5 | 6.5 | 
22 | Insoluble |  | O=[N+]([O-])c1c(CS(=O)(=O)c2ccccc2)nc2c(C#Cc3ccccc3)cc(Cl)cn12 |  | > 3.9 |  |  | 
23 | Insoluble |  | O=[N+]([O-])c1c(CS(=O)(=O)c2ccccc2)nc2c(C#Cc3cccs3)cc(Cl)cn12 |  | > 3.9 |  |  | 
24 | Insoluble |  | O=[N+]([O-])c1c(CS(=O)(=O)c2ccccc2)nc2c(C#Cc3cccc(F)c3)cc(Cl)cn12 |  | > 3.9 |  |  | 
25 |  | 0.12 | O=[N+]([O-])c1c(CS(=O)(=O)c2ccccc2)nc2c(C#CCO)cc(Cl)cn12 | 3.9 | 10.1 | 84.2 | 2.6 | 
26 |  | 0.13 | CC(O)(C#Cc1cc(Cl)cn2c([N+](=O)[O-])c(CS(=O)(=O)c3ccccc3)nc12)c1ccccc1 (configuration not stated) | 1 | 18.8 | > 145 | 18.8 | 
27 | Insoluble |  | O=[N+]([O-])c1c(CS(=O)(=O)c2ccccc2)nc2c(C#Cc3ccccc3F)cc(Cl)cn12 |  | > 3.9 |  |  | 
28 | Insoluble |  | COc1ccccc1C#Cc1cc(Cl)cn2c([N+](=O)[O-])c(CS(=O)(=O)c3ccccc3)nc12 |  | > 3.9 |  |  | 
29 | Insoluble |  | Nc1ccc(C#Cc2cc(Cl)cn3c([N+](=O)[O-])c(CS(=O)(=O)c4ccccc4)nc23)cc1 |  | > 3.9 |  |  | 
30 | Insoluble |  | O=[N+]([O-])c1c(CS(=O)(=O)c2ccccc2)nc2c(C#Cc3cccnc3)cc(Cl)cn12 |  | > 3.9 |  |  | 
